Laboratory results taken from ChEMBL document CHEMBL1122608, “Nitrogen bridgehead compounds. 44. New antiallergic 4H-pyrido[1,2-a]pyrimidin-4-ones. 4” (1984).

Assays:
[1] = test system: Rattus norvegicus; test: Antiallergic activity by passive cutaneous anaphylaxis test after intravenous administration.; assay type: functional; settings: read-out: ID50 (the source's name)
Summary of the method: (§1)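 Adult female Sprague-Dawley rats (200 g, five per group) sensitized intradermally at two sites with rat reaginic anti-ovalbumin serum; after 48 h, challenged with chicken ovalbumin 20 mg/kg plus Evans blue 40 mg/kg. Compound iv at 32, 3.2, 0.32 µmol/kg at challenge. Dermal bluing area measured 30 min later; ≥3 doses, ID50 from dose-response regression; Student's t test.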

[2] = test system: Rattus norvegicus; test: Antiallergic activity was evaluated by passive cutaneous anaphylaxis test after intra venous administration; insoluble; assay type: functional, organism-based; summary of the method: as §1
[3] = test system: Rattus norvegicus; test: Inhibition of histamine release by 50% in rats after intra peritoneal administration; assay type: functional
Summary of the method: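 Male Sprague-Dawley rats (~250 g, six per group) passively sensitized ip with anti-ovalbumin reaginic serum, challenged 4 h later with ip ovalbumin 1 mg/rat; compound ip 30 s before antigen, ≥3 doses. Peritoneal fluid taken 3 min post-challenge, centrifuged at 150 g; histamine in supernatant measured fluorometrically (autoanalyzer). ID50 from dose-response regression curve; Student's t test.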

[4] = test system: Rattus norvegicus; test: Inhibition of Evans blue extravasation by 50% in rats after intra peritoneal administration; assay type: functional
Summary of the method: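 Male Sprague-Dawley rats (~250 g, six per group) sensitized ip with 1 mL anti-ovalbumin reaginic serum; 4 h later Evans blue iv, then ovalbumin 1 mg/rat ip in Tris buffer. Compound ip 30 s before challenge, ≥3 doses. Peritoneal fluid collected at 3 min; extravasated dye read at 615 nm. ID50 from dose-response regression; Student's t test.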

| SMILES | ED50 [1] | further results |
| --- | --- | --- |
| CC1CCCc2ncc(C(=O)O)c(=O)n21 (centres undefined) | 240 µmol/kg | – |
| CC1CCC(/C=N/c2ccc3ccccc3c2)=C2NC=C(C(=O)O)C(=O)N21 (centres undefined) | – | ID50 [2]: Insoluble |
| CC1CCN2C(=O)C(C(=O)O)=CNC2=C1/C=N/c1ccccc1 (centres undefined) | – | ID50 [2]: Insoluble |
| O=C(O)C1=CNC2=C(/C=N/c3ccccc3C(=O)O)CCCCN2C1=O | 68.7 µmol/kg | – |
| O=C(O)c1cnc2n(c1=O)CCCC/C2=N\Nc1ccccc1 | 14.4 µmol/kg | – |
| Cc1cccc(/N=C/C2=C3NC=C(C(=O)O)C(=O)N3[C@@H](C)CC2)c1 | 0.02 µmol/kg | – |
| O=C(O)C1=CNC2=C(/C=N/c3ccccc3)CCN2C1=O | 15.4 µmol/kg | – |
| CC1CCC(=NNc2ccccc2)c2ncc(C(=O)O)c(=O)n21 (centres undefined) | 0.6 µmol/kg | – |
| C[C@H]1CC/C(=N\Nc2ccccc2)c2ncc(C(=O)O)c(=O)n21 | 0.3 µmol/kg | ID50 [3]: 1 nmol/kg; ID50 [4]: 5 nmol/kg |
| CC1CCC(/C=N/c2cccc(Cl)c2)=C2NC=C(C(=O)O)C(=O)N21 (centres undefined) | – | ID50 [2]: Insoluble |
| CC1CC(/C=N/c2ccccc2C(=O)O)=C2NC=C(C(=O)O)C(=O)N2C1 (centres undefined) | 48.1 µmol/kg | – |
| CC1CCC(/C=N/c2cccnc2)=C2NC=C(C(=O)O)C(=O)N21 (centres undefined) | 2.4 µmol/kg | ID50 [3]: 100 nmol/kg; ID50 [4]: 360 nmol/kg |
| C[C@H]1CC/C(=N\Nc2ccccc2)c2ncc(/C=C/C(=O)O)c(=O)n21 | 0.15 µmol/kg | – |
| CC1CCC(/C=N/c2ccc(Cl)cc2)=C2NC=C(C(=O)O)C(=O)N21 (centres undefined) | – | ID50 [2]: Insoluble |
| CC1CCC(/C=N/c2ccccc2)=C2NC=C(C(=O)O)C(=O)N21 (centres undefined) | – | ID50 [2]: Insoluble |
| CC(=O)c1ccc(/N=C/C2=C3NC=C(C(=O)O)C(=O)N3C(C)CC2)cc1 (centres undefined) | 0.75 µmol/kg | – |
| CC1CCC(/C=N/c2ccc([N+](=O)[O-])cc2)=C2NC=C(C(=O)O)C(=O)N21 (centres undefined) | – | ID50 [2]: Insoluble |
| CC1CC/C(=N\Nc2ccccc2)c2ncc(/C=C/C(=O)O)c(=O)n21 (centres undefined) | 0.27 µmol/kg | – |
| CCOC(=O)C1=CNC2=C(/C=N/c3ccc(C(=O)O)cc3)CCC(C)N2C1=O (centres undefined) | 67.1 µmol/kg | – |
| CC1CCC(/C=N/c2ccc(F)cc2)=C2NC=C(C(=O)O)C(=O)N21 (centres undefined) | 10.6 µmol/kg | – |
| CC1CCC(/C=N/c2ccccc2C(=O)O)=C2NC=C(C(=O)O)C(=O)N21 (centres undefined) | 1.11 µmol/kg | ID50 [3]: 10 nmol/kg; ID50 [4]: 140 nmol/kg |
| CCOc1cccc(/N=C/C2=C3NC=C(C(=O)O)C(=O)N3C(C)CC2)c1 (centres undefined) | – | ID50 [2]: Insoluble |
| Cc1cccc(/N=C/C2=C3NC=C(C(=O)O)C(=O)N3[C@H](C)CC2)c1 | 66.9 µmol/kg | – |
| CC1CC(/C=N/c2ccccc2)=C2NC=C(C(=O)O)C(=O)N21 (centres undefined) | 20.2 µmol/kg | – |

| SMILES | ED50 [1] | further results |
| --- | --- | --- |
| CC1CCN2C(=O)C(C(=O)O)=CNC2=C1/C=N/c1ccccc1C(=O)O (centres undefined) | 100 µmol/kg | – |
| CCOc1ccc(/N=C/C2=C3NC=C(C(=O)O)C(=O)N3C(C)CC2)cc1 (centres undefined) | 8.96 µmol/kg | – |
| CC1CCC(/C=N/c2ccc(Br)cc2)=C2NC=C(C(=O)O)C(=O)N21 (centres undefined) | – | ID50 [2]: Insoluble |
| CC1CCC(/C=N/c2ccc(C(F)(F)F)cc2)=C2NC=C(C(=O)O)C(=O)N21 (centres undefined) | > 100 µmol/kg | – |
| CC1CCC(/C=N/c2ccc(CC(=O)O)cc2)=C2NC=C(C(=O)O)C(=O)N21 (centres undefined) | 5.8 µmol/kg | ID50 [3]: 110 nmol/kg; ID50 [4]: 280 nmol/kg |
| CC1CCC(/C=N/c2ccccc2F)=C2NC=C(C(=O)O)C(=O)N21 (centres undefined) | 14.5 µmol/kg | – |
| CCOC(=O)C1=CNC2=C(/C=N/c3ccccc3C(=O)O)CCC(C)N2C1=O (centres undefined) | 24.8 µmol/kg | – |
| O=C(O)C1=CNC2=C(/C=N/c3ccccc3C(=O)O)CCCN2C1=O | 22.9 µmol/kg | – |
| O=C([O-])c1cc(=O)c2c(OCC(O)COc3cccc4oc(C(=O)[O-])cc(=O)c34)cccc2o1.[Na+].[Na+] [CROMOLYN SODIUM] | 1 µmol/kg | ID50 [3]: 16 nmol/kg; ID50 [4]: 55 nmol/kg |
| COc1ccc(/N=C/C2=C3NC=C(C(=O)O)C(=O)N3C(C)CC2)cc1 (centres undefined) | – | ID50 [2]: Insoluble |
| CC1CCC(/C=N/c2cccc(Br)c2)=C2NC=C(C(=O)O)C(=O)N21 (centres undefined) | – | ID50 [2]: Insoluble |
| C[C@@H]1CC/C(=N\Nc2ccccc2)c2ncc(/C=C/C(=O)O)c(=O)n21 | > 100 µmol/kg | – |
| Cc1ccc(/N=C/C2=C3NC=C(C(=O)O)C(=O)N3C(C)CC2)cc1 (centres undefined) | 3.6 µmol/kg | – |
| C[C@@H]1CC/C(=N\Nc2ccccc2)c2ncc(C(=O)O)c(=O)n21 | 54.8 µmol/kg | – |
| CC1CCC(/C=N/c2ccccc2)=C2NC(c3ccccc3)=C(/C=C/C(=O)O)C(=O)N21 (centres undefined) | – | ID50 [2]: Insoluble |
| CCOC(=O)C1=CNC2=C(/C=N/c3ccccc3)CCC(C)N2C1=O (centres undefined) | – | ID50 [2]: Insoluble |
| Cc1nc2n(c(=O)c1/C=C/C(=O)O)C(C)CC/C2=N\Nc1ccccc1 (centres undefined) | 0.29 µmol/kg | – |
| CC1CCC(/C=N/c2ccc(C(=O)O)cc2)=C2NC=CC(=O)N21 (centres undefined) | > 100 µmol/kg | – |
| CC1CCC(/C=N/c2ccc(O)cc2)=C2NC=C(C(=O)O)C(=O)N21 (centres undefined) | 1.2 µmol/kg | – |
| CCOC(=O)C1=CNC2=C(/C=N/c3cccc(C(=O)O)c3)CCC(C)N2C1=O (centres undefined) | 100 µmol/kg | – |
| CC1CCC(/C=N/c2ccccc2O)=C2NC=C(C(=O)O)C(=O)N21 (centres undefined) | 4.11 µmol/kg | – |
| CC1CCC(/C=N/c2cccc(C(=O)O)c2)=C2NC=CC(=O)N21 (centres undefined) | > 100 µmol/kg | – |
| Cc1cccc(/N=C/C2=C3NC=C(C(=O)O)C(=O)N3C(C)CC2)c1 (centres undefined) | 0.8 µmol/kg | ID50 [3]: 2 nmol/kg; ID50 [4]: 130 nmol/kg |
